Measured values: PMC11567926 (Current Research in Food Science, 2024)
Residues, ends and D or L forms follow the SMILES beside them.

How the values were obtained:
[1] = target: T1, DPP-IV (Homo sapiens, UniProt P27487); test: cell-based
[2] = system: Caco-2 cell monolayer; test: Caco-2 cell monolayer transmembrane transport; type: in vitro ADME, human; conditions: 4 mM, 120 min
Method in brief: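 Caco-2 cells seeded at 2 × 10^5 cells/mL on the apical side of 0.4 μm-pore Transwells and cultured 21 days to a differentiated monolayer; TEER over 350 Ω cm2 required. Both sides washed twice and equilibrated 30 min in HBSS. Peptide added apically, HBSS basolaterally, 120 min in incubator. AP and BL liquids analysed by RP-HPLC (1 mL/min, 30 °C column, 220 nm).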

[3] = system: Caco-2 cells; test: Caco-2 cell viability, MTT colorimetric assay; type: cell-based, human; conditions: 8 mM peptide, 4 h
Method in brief: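 Caco-2 cells grown in DMEM with 10% FBS and 1% penicillin-streptomycin at 37 °C, 5% CO2. Seeded at 5 × 10^4 cells/well and incubated 24 h. Medium replaced with peptide at 0.5, 1, 2, 4 or 8 mM for 4 h, 6 replicates per sample. MTT solution (5 mg/mL) added for 4 h, formazan dissolved in DMSO with ~15 min shaking, OD read at 490 nm.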

[4] = target: T1, DPP-IV; test: in vitro DPP-IV inhibitory activity; type: biochemical; conditions: synthesized peptides, in vitro enzyme assay
Method in brief: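 Human DPP-IV (0.1 U/mL) and Gly-Pro-p-nitroanilide (2 mmol/L) solutions made in 100 mmol/L Tris-HCl, pH 8.0. Substrate and sample preincubated 10 min at 37 °C under subdued light. Enzyme then added and incubated 1 h at 37 °C. Stopped with 1 mol/L sodium acetate, pH 4.0, and absorbance read at 405 nm. Inhibition calculated from sample, sample-blank, control and blank absorbances.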

[5] = system: Caco-2 cells; conditions: 4 mM; ref Mu et al., 2024; cited from earlier work
[6] = system: glucose metabolism; conditions: 300 mg/kg, OGTT normal rats; ref Uenishi et al. (2012); cited from earlier work

T1 sequence (P27487 whole entry): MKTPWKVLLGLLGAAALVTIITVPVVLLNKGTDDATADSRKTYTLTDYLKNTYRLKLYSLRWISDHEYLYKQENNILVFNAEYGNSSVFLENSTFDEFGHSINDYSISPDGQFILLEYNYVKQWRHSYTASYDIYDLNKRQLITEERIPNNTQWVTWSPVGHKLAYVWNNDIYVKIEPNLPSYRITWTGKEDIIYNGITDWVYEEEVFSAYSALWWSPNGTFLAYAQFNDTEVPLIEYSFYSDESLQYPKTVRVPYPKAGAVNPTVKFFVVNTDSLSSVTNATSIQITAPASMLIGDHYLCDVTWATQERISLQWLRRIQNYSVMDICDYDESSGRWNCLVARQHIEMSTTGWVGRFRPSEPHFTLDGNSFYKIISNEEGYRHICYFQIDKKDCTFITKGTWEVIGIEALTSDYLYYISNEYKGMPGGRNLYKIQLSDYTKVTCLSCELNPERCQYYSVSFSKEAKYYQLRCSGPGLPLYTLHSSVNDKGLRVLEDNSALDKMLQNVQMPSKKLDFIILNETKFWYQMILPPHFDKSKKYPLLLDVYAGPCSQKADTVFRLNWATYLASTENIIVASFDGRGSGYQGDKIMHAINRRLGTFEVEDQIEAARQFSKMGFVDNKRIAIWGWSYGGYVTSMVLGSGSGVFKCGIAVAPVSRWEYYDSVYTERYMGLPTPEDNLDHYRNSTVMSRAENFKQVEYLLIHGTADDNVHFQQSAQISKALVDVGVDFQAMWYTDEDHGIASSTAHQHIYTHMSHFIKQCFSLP

## CC(C)[C@H](N)C(=O)N1CCC[C@H]1C(=O)N[C@@H](Cc1ccccc1)C(=O)N[C@@H](Cc1c[nH]c2ccccc12)C(=O)N[C@@H](C)C(=O)O [VPFWA] (H-VPFWA-OH; N-terminus and C-terminus assumed)
[1]
  IC50: 325 ± 8.4 µM
[2]; AP to BL
  passage through the Caco-2 cell monolayer: pass through the Caco-2 cell monolayer intact
[2]; RP-HPLC
  chromatographic peak in the BL-side samples: smallest peak
[3]
  survival rates of Caco-2 cells: 76.03 ± 1.08%
[4]
  IC50: 251 ± 12.8 µM

## LDATDMVALVG
[5]
  damage to cell viability of Caco-2 cells: least damage to cell viability

## LPQNIPPL
[6]
  glucose metabolism: improved glucose metabolism
  plasma insulin levels: significantly reduced plasma insulin levels

## SPVAEVPFLR
[5]
  damage to cell viability of Caco-2 cells: least damage to cell viability
